High-throughput results (PubChem BioAssay)
PLC-gamma1 inh = PLC-gamma1 (human) inhibition, primary screen | P19174 | purified PLC-gamma1, fluorogenic substrate, fluorescence | inhibition, % at 12.2 µM | 370,000 compounds, 0.84% hits; in the data active = inhibition above about 9.5%
PLC-beta3 inh = PLC-beta3 (human) inhibition, primary screen; Q01970; Purified PLC-beta3, fluorogenic substrate, fluorescence; inhibition, % at 12.2 µM; 370,000 compounds, 0.18% hits; AID 720704; in the data active = inhibition above about 11%
Tb MetRS inh = Trypanosoma brucei MetRS inhibition. purified T. brucei MetRS, ATP depletion, Kinase-Glo luminescence. 360,000 compounds, 0.4% hits. inhibition, % at 11.9 µM. AID 624268;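 active = inhibition above a per-plate cutoff of the control wells' mean inhibition plus 3 SD, cut at about 5.5% in these data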
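Assay system: T. brucei methionyl-tRNA synthetase, purified | Medium: HEPES buffer with MgCl2, KCl, DTT, spermine, BSA, pyrophosphatase | Compound: 11.9 µM single point | Incubation: 15 min enzyme-compound preincubation, 2 h reaction, 10 min detection, 25 °C | Measured by: Kinase-Glo luciferase luminescence reporting remaining unconsumed ATP | Measure: % inhibition normalized to control-well medians | Replication: Singlicate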
ADAM17 inh = ADAM17 inhibition, QFRET primary screen. P78536. recombinant ADAM17, EDANS/DABCYL FRET peptide cleavage. inhibition, % at 6.95 µM. 370,000 compounds, 0.83% hits;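 active = inhibition above the mean of compounds lying between control limits plus 3 SD, set per campaign, cut at about 8.5% in these data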
Target sequence (P78536 215-824 limits assumed): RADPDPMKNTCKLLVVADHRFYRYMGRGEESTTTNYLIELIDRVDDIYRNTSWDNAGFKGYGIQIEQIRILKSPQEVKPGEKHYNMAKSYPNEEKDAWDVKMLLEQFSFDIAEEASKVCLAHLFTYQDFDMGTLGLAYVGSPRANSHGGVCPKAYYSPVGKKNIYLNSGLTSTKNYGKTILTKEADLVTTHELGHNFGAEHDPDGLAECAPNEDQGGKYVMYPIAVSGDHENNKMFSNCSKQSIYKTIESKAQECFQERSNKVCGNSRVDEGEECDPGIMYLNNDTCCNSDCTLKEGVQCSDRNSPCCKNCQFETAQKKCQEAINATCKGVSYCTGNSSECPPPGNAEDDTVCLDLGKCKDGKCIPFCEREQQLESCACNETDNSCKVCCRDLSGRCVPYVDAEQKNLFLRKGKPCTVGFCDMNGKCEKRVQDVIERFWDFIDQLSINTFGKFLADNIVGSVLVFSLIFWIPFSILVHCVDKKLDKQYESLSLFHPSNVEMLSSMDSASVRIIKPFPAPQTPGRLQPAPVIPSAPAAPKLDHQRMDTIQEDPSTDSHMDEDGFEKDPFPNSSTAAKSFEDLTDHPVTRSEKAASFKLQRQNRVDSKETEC
ADAM10 inh = inhibitors of human ADAM10; recombinant ADAM10, EDANS/DABCYL FRET peptide cleavage, 3 h; O14672; inhibition, % at 7 µM; AID 720582; 370,000 compounds, 0.62% hits;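 active = inhibition above a per-campaign cutoff equal to the mean of compounds falling between control-based bounds plus 3 SD, cut at about 20% in these data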
ADAM10 confirm = confirmation of inhibitors of human ADAM10; shares compounds with ADAM10 inh; 2,100 compounds, 1% hits; inhibition, % at 6.95 µM; ADAM10 QFRET peptide cleavage, EDANS fluorescence;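 active = inhibition above about 20% chosen separately for each screening run, limit read from the data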
ADAM17 counter = counter-screen for ADAM10 exosite inhibitors: inhibitors of human ADAM17. shares compounds with ADAM10 inh. ADAM17 QFRET peptide cleavage, EDANS fluorescence. inhibition, % at 6.95 µM. 2,100 compounds, 0.5% hits. AID 743214;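 active = mean triplicate inhibition above the solvent-only control wells' mean plus 3 SD, cut at about 12% in these data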
ADAM10 ctr = inhibits human ADAM10 in ADAM17 exosite counter-screen; recombinant ADAM10, EDANS/DABCYL FRET peptide cleavage, 3 h; 2,900 compounds, 47% hits; inhibition, % at 6.95 µM; shares compounds with ADAM17 inh;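 active = mean inhibition over the triplicate runs exceeds the activity threshold set in the earlier primary screen, cut at about 20% in these data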
ADAM17 confirm = confirmation of inhibitors of human ADAM17; shares compounds with ADAM17 inh; recombinant ADAM17, EDANS/DABCYL QFRET peptide cleavage; inhibition, % at 6.95 µM; 2,900 compounds, 65% hits;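 active = mean inhibition across replicates above the hit cutoff set in the primary screen, cut at about 8.5% in these data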
A number is an active result. A selection: hits, their analogues and other compounds. The true share with any hit is near 2.3%.

What do the screens show for `C(=N\n1cnnc1)/c1ccc(OCc2cccc3ccccc23)cc1`?
PLC-gamma1 inh: inactive; PLC-beta3 inh: inactive; Tb MetRS inh: inactive; ADAM17 inh: 9.7; ADAM10 inh: 23.5; ADAM10 confirm: inactive; ADAM17 counter: inactive; ADAM10 ctr: inactive; ADAM17 confirm: inactive

Results for O=C1/C(=C\c2ccc(O)c(O)c2)SC(=S)N1Cc1ccccc1 ?
PLC-gamma1 inh: inactive; PLC-beta3 inh: inactive; Tb MetRS inh: inactive; ADAM17 inh: 8.9; ADAM10 inh: 23; ADAM10 confirm: inactive; ADAM17 counter: inactive; ADAM10 ctr: 36; ADAM17 confirm: 21

What do the screens show for `CC1CCN(C(=O)CSc2nnc(-c3cccnc3)n2C2CCCCC2)CC1`?
PLC-gamma1 inh: inactive; PLC-beta3 inh: inactive; Tb MetRS inh: inactive; ADAM17 inh: inactive; ADAM10 inh: inactive

What do the screens show for `O=C(NC1CCCCN(Cc2cccc(C(F)(F)F)c2)C1=O)c1ccc(F)cc1` (configuration not stated)?
PLC-gamma1 inh: inactive; PLC-beta3 inh: inactive; ADAM17 inh: inactive; ADAM10 inh: inactive

What do the screens show for `CSc1cccc(NC(=O)CCCOc2ccc(Cl)cc2C)c1`?
PLC-gamma1 inh: inactive; PLC-beta3 inh: inactive; Tb MetRS inh: inactive; ADAM17 inh: 19.0; ADAM10 inh: 31.1; ADAM10 confirm: inactive; ADAM17 counter: inactive; ADAM10 ctr: 38.0; ADAM17 confirm: 18.6

What do the screens show for `O=C1CCC/C=C/C[C@H](CC(=O)N(CCO)Cc2ccccc2)C(=O)N[C@@H](Cc2ccccc2)CO1`?
PLC-gamma1 inh: inactive; PLC-beta3 inh: inactive; Tb MetRS inh: inactive; ADAM17 inh: inactive; ADAM10 inh: inactive

Results for CC(C)=CCC/C(C)=C/CNC(=O)C[C@H]1C[C@H](C(=O)N2CCCCC2)[C@@]2(C)c3[nH]c4cc(CCC(=O)N(C)C)ccc4c3CCN2C1=O ?
Tb MetRS inh: inactive

Results for C=CCC[C@H](Cc1ccc(F)cc1)C(=O)OC[C@H](Cc1c[nH]c2ccccc12)NC(=O)[C@@H](CC=C)CC(=O)N(CCO)Cc1ccccc1 ?
PLC-gamma1 inh: inactive; PLC-beta3 inh: inactive; Tb MetRS inh: inactive; ADAM17 inh: 14; ADAM10 inh: 27; ADAM10 confirm: inactive; ADAM17 counter: inactive; ADAM10 ctr: 40; ADAM17 confirm: 20

How did C=C(C)COc1ccc(-c2nc(N)ncc2-c2ccc(OC)cc2)c(O)c1 do in these assays?
PLC-gamma1 inh: inactive; PLC-beta3 inh: inactive; ADAM17 inh: 16; ADAM10 inh: 27; ADAM10 confirm: inactive; ADAM17 counter: inactive; ADAM10 ctr: inactive; ADAM17 confirm: 17

Results for Cc1cc(C(O)c2ncc(-c3ccc(Oc4ccccc4)cc3)[nH]2)ccc1F (configuration not stated) ?
PLC-gamma1 inh: inactive; PLC-beta3 inh: inactive; Tb MetRS inh: inactive; ADAM17 inh: 13; ADAM10 inh: 21; ADAM10 confirm: inactive; ADAM17 counter: inactive; ADAM10 ctr: 37; ADAM17 confirm: 16

What do the screens show for `CC(=O)n1cc([C@@H]2C=C(C(=O)Nc3ccccc3)O[C@H](OCc3ccc(CO)cc3)C2)c2ccccc21`?
PLC-gamma1 inh: inactive; PLC-beta3 inh: inactive; Tb MetRS inh: inactive; ADAM17 inh: 8.9; ADAM10 inh: 31; ADAM10 confirm: inactive; ADAM17 counter: inactive; ADAM10 ctr: inactive; ADAM17 confirm: 14

How did CC(=O)Nc1ccc(S(=O)(=O)NCCC(=O)N2CCC(Cc3ccccc3)CC2)cc1 do in these assays?
PLC-gamma1 inh: inactive; PLC-beta3 inh: inactive; Tb MetRS inh: inactive; ADAM17 inh: inactive; ADAM10 inh: inactive

Results for CCCCCCCCNS(=O)(=O)/C=C/c1ccccc1CNC(=O)OC(C)(C)C ?
PLC-gamma1 inh: inactive; PLC-beta3 inh: inactive; ADAM17 inh: 10.7; ADAM10 inh: 20.9; ADAM10 confirm: inactive; ADAM17 counter: inactive; ADAM10 ctr: 31.4; ADAM17 confirm: 14.9

What do the screens show for `Cc1ccc(C2=CC(=O)C[C@H](c3ccc(F)cc3)C2)cc1`?
PLC-gamma1 inh: inactive; PLC-beta3 inh: inactive; Tb MetRS inh: inactive; ADAM17 inh: 12; ADAM10 inh: 28; ADAM10 confirm: inactive; ADAM17 counter: inactive; ADAM10 ctr: 22; ADAM17 confirm: 17

How did COc1ccccc1CNS(=O)(=O)c1ccc2c(c1)NC(=O)C(C)S2 (configuration not stated) do in these assays?
PLC-gamma1 inh: inactive; PLC-beta3 inh: inactive; Tb MetRS inh: inactive; ADAM17 inh: inactive; ADAM10 inh: inactive

What do the screens show for `COc1cc(/C=N\NC(=O)c2cccc(Cl)c2)ccc1Oc1ccc([N+](=O)[O-])cn1`?
PLC-gamma1 inh: inactive; PLC-beta3 inh: inactive; Tb MetRS inh: inactive; ADAM17 inh: inactive; ADAM10 inh: inactive

How did CCOC(=O)NC(=O)c1cn(Nc2ncc(Cl)cc2C(F)(F)F)c(=O)[nH]c1=O do in these assays?
PLC-gamma1 inh: inactive; PLC-beta3 inh: inactive; Tb MetRS inh: inactive; ADAM17 inh: inactive; ADAM10 inh: inactive

What do the screens show for `CCOc1ccc(CCNC(=O)c2cc3sccc3n2Cc2ccccc2)cc1OCC`?
PLC-gamma1 inh: inactive; PLC-beta3 inh: inactive; ADAM17 inh: inactive; ADAM10 inh: inactive

Results for O=S1(=O)CC2c3ccccc3CCN2CN1Cc1ccc(F)cc1 (configuration not stated) ?
PLC-gamma1 inh: inactive; PLC-beta3 inh: inactive; ADAM17 inh: inactive; ADAM10 inh: inactive

What do the screens show for `COC(=O)[C@]12C[C@H](CC(=O)NCc3cccc(C(F)(F)F)c3)C(=O)N(Cc3ccco3)C1=C[C@H](C1CCCC1)O[C@@H]2C`?
PLC-gamma1 inh: inactive; PLC-beta3 inh: inactive; ADAM17 inh: 9.0; ADAM10 inh: 20.9; ADAM10 confirm: inactive; ADAM17 counter: inactive; ADAM10 ctr: inactive; ADAM17 confirm: 8.9

How did CCCCCCNC(=O)CC(c1ccccc1)c1cc(Br)ccc1O (configuration not stated) do in these assays?
PLC-gamma1 inh: inactive; PLC-beta3 inh: inactive; Tb MetRS inh: inactive; ADAM17 inh: 23; ADAM10 inh: 35; ADAM10 confirm: inactive; ADAM17 counter: inactive; ADAM10 ctr: 41; ADAM17 confirm: 22

Results for C=CC[C@@H](CC(=O)N[C@H](CO)Cc1ccccc1)C(=O)N[C@H](COC(=O)[C@@H](CC=C)CC(=O)OC(C)(C)C)Cc1c[nH]c2ccccc12 ?
PLC-gamma1 inh: inactive; PLC-beta3 inh: inactive; Tb MetRS inh: inactive; ADAM17 inh: inactive; ADAM10 inh: inactive
